Assay outcomes (PubChem BioAssay)
L major viab = inhibitors of Leishmania major promastigote growth | AID 1063 | Leishmania major promastigotes, resazurin fluorescence viability | inhibition, % at 10 µM | 200,000 tested, 9% active;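 also: promastigotes grown with compound for 44 hours at 28 °C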
Rad51 HR inh = Rad51 (human) homologous recombination inhibition | Q06609 | hRad51 DNA strand exchange, fluorescence dequenching | inhibition, % at 10 µM | 200,000 tested, 0.085% active;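 active = inhibition above 40% at the single screening dose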;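 also: 0% = DMSO control wells and 100% = blanks with heterologous ssDNA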
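System: human Rad51 nucleoprotein filaments preassembled on unlabelled ssDNA. Reagent: labelled 47-mer dsDNA for strand exchange. Schedule: 30-min compound preincubation and 15-min exchange, both room temperature. Measured by: FRET fluorescence dequenching, excitation 485 nm, emission 520 nm. Read-out: Fluorescence-based percent inhibition, control- and blank-normalised. Benchmarks: plate controls and plate blanks.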
CHOP inhibitor = blocks CHOP induction under ER stress; CHO-K1 CHOP-promoter luciferase, tunicamycin-induced, 15-18 h; inhibition, % at 10 µM; 220,000 tested, 3.8% active;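 active = compounds that reduced the stress-induced luciferase reporter signal by more than about 70% of percent inhibition, limit read from the data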;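 also: 0% = tunicamycin plus vehicle and 100% = wells without tunicamycin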
PKD1 inh = inhibitors of human PKD1 kinase; Q15139; PKD1 kinase fluorescence polarization assay; inhibition, % (test concentration not listed); 200,000 tested, 0.056% active; AID 797
Target sequence (Q15139 whole entry, looked up): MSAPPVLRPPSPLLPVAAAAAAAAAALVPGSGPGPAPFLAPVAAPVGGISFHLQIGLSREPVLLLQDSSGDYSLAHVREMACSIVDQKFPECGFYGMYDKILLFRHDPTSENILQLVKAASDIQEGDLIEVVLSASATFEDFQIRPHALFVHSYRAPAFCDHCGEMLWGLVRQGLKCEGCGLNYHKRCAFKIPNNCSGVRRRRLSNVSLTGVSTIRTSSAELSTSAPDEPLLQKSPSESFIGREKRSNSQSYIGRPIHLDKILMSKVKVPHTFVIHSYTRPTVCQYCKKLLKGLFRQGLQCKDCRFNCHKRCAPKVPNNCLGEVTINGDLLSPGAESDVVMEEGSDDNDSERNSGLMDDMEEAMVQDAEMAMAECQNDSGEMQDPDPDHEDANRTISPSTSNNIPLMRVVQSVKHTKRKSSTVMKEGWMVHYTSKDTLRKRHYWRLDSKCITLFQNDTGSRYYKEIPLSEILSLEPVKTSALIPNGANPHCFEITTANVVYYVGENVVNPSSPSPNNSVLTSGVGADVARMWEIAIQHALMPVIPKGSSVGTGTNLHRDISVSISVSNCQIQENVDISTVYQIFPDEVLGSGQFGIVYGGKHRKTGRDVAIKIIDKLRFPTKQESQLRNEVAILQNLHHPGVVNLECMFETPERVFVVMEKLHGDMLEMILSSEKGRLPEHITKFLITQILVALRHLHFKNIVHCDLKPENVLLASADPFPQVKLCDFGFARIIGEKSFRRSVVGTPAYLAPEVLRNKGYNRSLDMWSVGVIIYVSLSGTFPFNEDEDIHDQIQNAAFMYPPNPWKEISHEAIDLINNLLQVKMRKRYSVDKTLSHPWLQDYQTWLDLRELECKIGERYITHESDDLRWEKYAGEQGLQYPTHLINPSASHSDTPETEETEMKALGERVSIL
Wee1 stabilizer = human Wee1 degradation inhibition, primary screen; 220,000 tested, 1.2% active; P30291; HeLa Luc-Wee1K328M stability, luciferase luminescence; 100% = proteasome inhibitor MG132 effect; reporter increase, % at 5 µM;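 active = activation above the mean of all tested compounds plus 3 SD, set per screening run, cut at about 8.8% in these data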;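 also: cells exposed to compound for 20 h before luminescence read; 0% = DMSO alone and 100% = MG132 at 30 µM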
Arbovirus inh = blocks arbovirus infection; arbovirus infection cell-based antiviral screen; inhibition, % at 10 µM; 200,000 tested, 0.37% active; AID 1251; in the data active = inhibition above about 30%
CHOP confirm = confirmation of CHOP induction inhibitors. shares compounds with CHOP inhibitor. CHO-CHOP promoter luciferase reporter, tunicamycin-induced, luminescence. inhibition, % at 10 µM. 2,100 tested, 45% active;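 active = mean of three repeat readings of reporter signal inhibition above a set limit, cut at about 70% in these data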;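 also: 0% = tunicamycin plus vehicle and 100% = wells lacking tunicamycin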
Active calls of the source: *. Compounds with a hit are over-represented: about 12% of the library has one in this group of screens. Rule as the data show it, unless noted: active = inhibition above about 50%; inactive = the rest.

What do the screens show for `N#C/C(=C\c1ccc(-c2ccc(Br)cc2)o1)C(=O)NCCc1c[nH]c2ccccc12`?
L major viab: 5; Rad51 HR inh: -2; CHOP inhibitor: 63; PKD1 inh: -8; Wee1 stabilizer: 6; Arbovirus inh: -26

Results for COc1cccc(N2CCN(c3ncnc4c3[nH]c3ccccc34)CC2C)c1 (stereo unspecified) ?
L major viab: 90*; Rad51 HR inh: -2; CHOP inhibitor: 109*; PKD1 inh: -4; Wee1 stabilizer: -1; Arbovirus inh: -43; CHOP confirm: 117*

Results for O=C(Nc1ccccc1O)c1c(O)c2c([nH]c1=O)CCCC2 ?
L major viab: -4; CHOP inhibitor: 103*; PKD1 inh: 0; Wee1 stabilizer: 0; Arbovirus inh: 22; CHOP confirm: 126*

Results for Cc1ccc(Nc2nnc(SC3CCOC3=O)s2)cc1 (stereo unspecified) ?
L major viab: -5; Rad51 HR inh: 1; CHOP inhibitor: -5; PKD1 inh: 7; Wee1 stabilizer: 0; Arbovirus inh: -3

What do the screens show for `CCC(=O)Oc1c(S(=O)(=O)c2ccc(C)cc2)c(C)nn1C(C)(C)C`?
L major viab: -7; Rad51 HR inh: -8; CHOP inhibitor: 46; PKD1 inh: 13; Wee1 stabilizer: 1; Arbovirus inh: 4

How did OC(COCC1COc2ccccc2O1)CN1CCCCC1 (stereo unspecified) do in these assays?
L major viab: 2; Rad51 HR inh: -7; CHOP inhibitor: 2; PKD1 inh: -3; Wee1 stabilizer: 1; Arbovirus inh: 4

What do the screens show for `CCOP(=O)(OCC)C(Nc1ccc(F)cc1)c1ccccc1` (stereo unspecified)?
Rad51 HR inh: 17; CHOP inhibitor: -1; Wee1 stabilizer: -2

Results for CCN(C(=O)c1cc2c(=O)[nH]c3ccc(C)cc3c2s1)c1ccc(F)cc1 ?
Rad51 HR inh: 8; CHOP inhibitor: -8; Wee1 stabilizer: 1

How did CCOC(=O)N/N=C/c1cn(Cc2ccc(Cl)cc2)c2ccccc12 do in these assays?
L major viab: 9; Rad51 HR inh: 5; CHOP inhibitor: 53; PKD1 inh: 10; Wee1 stabilizer: 3; Arbovirus inh: -5

Results for CSCCC(NS(=O)(=O)c1ccc(Cl)cc1)C(=O)OCc1cccc(Cl)c1 (stereo unspecified) ?
L major viab: 97*; Rad51 HR inh: 6; CHOP inhibitor: 106*; PKD1 inh: -6; Wee1 stabilizer: 1; Arbovirus inh: 9; CHOP confirm: 68

How did Cc1cn2c(N)c(/C=C3\C=Nc4ccccc43)c(=O)nc2s1 do in these assays?
Rad51 HR inh: -15; CHOP inhibitor: -13; Wee1 stabilizer: -2

How did COc1cc(S(=O)(=O)NCCOC23CC4CC(CC(C4)C2)C3)c(OC)cc1Cl do in these assays?
L major viab: 43; Rad51 HR inh: 3; CHOP inhibitor: 58; PKD1 inh: 0; Wee1 stabilizer: 0; Arbovirus inh: 3

Results for CN(CC(O)Cn1c2ccccc2c2ccccc21)S(C)(=O)=O (stereo unspecified) ?
L major viab: 5; Rad51 HR inh: -4; CHOP inhibitor: 25; PKD1 inh: -2; Wee1 stabilizer: -1; Arbovirus inh: 2

How did Cc1cc(N2CCOCC2)nc2ccc(NC(=S)N3CCN(c4ccccc4)CC3)cc12 do in these assays?
L major viab: 4; Rad51 HR inh: 19; CHOP inhibitor: 101*; PKD1 inh: 2; Wee1 stabilizer: -1; Arbovirus inh: -16; CHOP confirm: -13

How did C=CCc1cccc(/C=N/NC(=O)CCCNc2ccc(C)cc2)c1O do in these assays?
L major viab: -6; Rad51 HR inh: -5; CHOP inhibitor: 97*; PKD1 inh: -7; Wee1 stabilizer: 2; Arbovirus inh: -27; CHOP confirm: 75*

Results for O=S(=O)(Nc1ccc(-n2cccc2)cc1)c1ccc(Cl)cc1Cl ?
L major viab: -6; Rad51 HR inh: 4; CHOP inhibitor: 102*; PKD1 inh: -9; Wee1 stabilizer: -1; Arbovirus inh: -44; CHOP confirm: 15

How did Cc1nc2c(OCc3ccccc3)cccn2c1CC#N do in these assays?
CHOP inhibitor: 3

How did COc1ccc(NC2c3ccccc3C(=O)N2Cc2ccco2)cc1OC (stereo unspecified) do in these assays?
L major viab: -1; Rad51 HR inh: -1; CHOP inhibitor: 0; PKD1 inh: -5; Wee1 stabilizer: 0; Arbovirus inh: 7

What do the screens show for `O=S(c1ccc2ccccc2c1)c1cnns1` (stereo unspecified)?
L major viab: 10; Rad51 HR inh: 7; CHOP inhibitor: 105*; PKD1 inh: 1; Wee1 stabilizer: 1; Arbovirus inh: -12; CHOP confirm: 3

What do the screens show for `NC(=O)N/N=C/c1cc(Br)ccc1OCC(=O)NCc1ccccc1`?
L major viab: -4; Rad51 HR inh: -7; CHOP inhibitor: 21; PKD1 inh: 0; Wee1 stabilizer: 2; Arbovirus inh: -5

How did Cc1ccc(-c2ccc(/C=C(\C#N)C(=O)Nc3cc(C)nn3-c3ccccc3)o2)cc1 do in these assays?
L major viab: -1; Rad51 HR inh: -420; CHOP inhibitor: 104*; PKD1 inh: -12; Wee1 stabilizer: 0; Arbovirus inh: 2; CHOP confirm: 89*

How did Cc1ccc(C2(C(F)(F)F)NC(=O)N3C(=C2C#N)Nc2ccccc23)cc1 (stereo unspecified) do in these assays?
L major viab: 2; Rad51 HR inh: 1; CHOP inhibitor: 107*; PKD1 inh: -8; Wee1 stabilizer: 1; Arbovirus inh: -5; CHOP confirm: 37

How did CC(=O)Nc1nc(C)c(-c2csc(Nc3ccccn3)n2)s1 do in these assays?
L major viab: 4; Rad51 HR inh: 2; CHOP inhibitor: 50; PKD1 inh: -8; Wee1 stabilizer: 1; Arbovirus inh: -15

How did CCN(CC)c1nc(Nc2ccccc2)nc(Oc2ccc(=O)[nH]n2)n1 do in these assays?
L major viab: 9; Rad51 HR inh: 2; CHOP inhibitor: 25; PKD1 inh: -5; Wee1 stabilizer: 2; Arbovirus inh: -4

How did CCN(CC)C1CCCCC1NS(=O)(=O)c1ccc(Cl)cc1 (stereo unspecified) do in these assays?
L major viab: -5; Rad51 HR inh: -1; CHOP inhibitor: -1; PKD1 inh: -12; Wee1 stabilizer: 0; Arbovirus inh: -3

Results for O=C(NC(C(=O)N/N=C/c1cccnc1)c1n[nH]c(=O)c2ccccc12)c1ccccc1 (stereo unspecified) ?
Rad51 HR inh: -2; CHOP inhibitor: -9; Wee1 stabilizer: -2

Results for CS(=O)(=O)c1nc(-c2ccco2)cc(C(F)(F)F)n1 ?
L major viab: 42; Rad51 HR inh: 3; CHOP inhibitor: 111*; PKD1 inh: -3; Wee1 stabilizer: -1; Arbovirus inh: -46; CHOP confirm: 122*
